In ChEMBL document CHEMBL1140226, “Development of novel G-protein-coupled receptor 54 agonists with resistance to degradation by matrix metalloproteinase” (J Med Chem, 2008):

Legend:
KiSS-1 receptor [1] = target: T1, KiSS-1 receptor (Homo sapiens, UniProt Q969F8); experiment: Agonist activity at human GPR54 expressed in CHO cells assessed as effect on kisspeptin-10-induced response by FLIPR assay; type: functional, cell-based
KiSS-1 receptor [2] = target: T1, KiSS-1 receptor; experiment: Displacement of [125I]kisspeptin-15 from human GPR54 expressed in CHO cell membrane; type: cell membranes
[3] = Stability in mouse serum assessed as half life; type: ADME, cell-free
Summary of the method: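 Peptides were incubated in murine serum and the half-life was determined.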

[4] = target: Matrix metalloproteinase-9 (Homo sapiens) (UniProt P14780); experiment: Inhibition of MMP9 at 10 uM by fluorimetric assay; set-up: scale not given: the % may be the effect or the level left
[5] = target: 72 kDa type IV collagenase (Homo sapiens) (UniProt P08253); experiment: Inhibition of MMP2 at 10 uM by fluorimetric assay; set-up: scale not given: the % may be the effect or the level left
Serum = experiment: Stability in mouse serum within 1 hr; type: ADME, cell-free
KiSS-1 receptor [6] = target: T1, KiSS-1 receptor; experiment: Ratio of IC50 of compound to IC50 of kisspeptin-10 for human GPR54

Matrix metalloproteinase-9 (Homo sapiens), sequence (P14780 whole entry): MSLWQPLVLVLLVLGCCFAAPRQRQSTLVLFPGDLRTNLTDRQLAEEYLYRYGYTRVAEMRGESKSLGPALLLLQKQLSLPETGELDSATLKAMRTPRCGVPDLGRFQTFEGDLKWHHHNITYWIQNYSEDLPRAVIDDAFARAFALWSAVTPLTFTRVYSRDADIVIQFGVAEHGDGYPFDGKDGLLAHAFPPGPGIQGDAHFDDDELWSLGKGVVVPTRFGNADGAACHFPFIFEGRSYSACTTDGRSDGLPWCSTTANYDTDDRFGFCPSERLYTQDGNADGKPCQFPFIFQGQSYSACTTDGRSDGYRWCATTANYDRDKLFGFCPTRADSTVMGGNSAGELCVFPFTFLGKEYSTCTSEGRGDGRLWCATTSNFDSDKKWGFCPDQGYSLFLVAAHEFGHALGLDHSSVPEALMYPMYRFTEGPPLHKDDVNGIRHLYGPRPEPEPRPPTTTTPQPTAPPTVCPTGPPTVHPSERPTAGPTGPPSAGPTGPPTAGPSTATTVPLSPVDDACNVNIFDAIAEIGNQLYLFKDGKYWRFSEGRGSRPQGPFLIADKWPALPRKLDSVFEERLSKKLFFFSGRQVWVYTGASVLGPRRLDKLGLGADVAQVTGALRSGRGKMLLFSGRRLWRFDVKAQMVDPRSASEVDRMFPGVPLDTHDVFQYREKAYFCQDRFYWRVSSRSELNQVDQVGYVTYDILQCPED
72 kDa type IV collagenase (Homo sapiens), sequence (P08253 110-660 limits assumed): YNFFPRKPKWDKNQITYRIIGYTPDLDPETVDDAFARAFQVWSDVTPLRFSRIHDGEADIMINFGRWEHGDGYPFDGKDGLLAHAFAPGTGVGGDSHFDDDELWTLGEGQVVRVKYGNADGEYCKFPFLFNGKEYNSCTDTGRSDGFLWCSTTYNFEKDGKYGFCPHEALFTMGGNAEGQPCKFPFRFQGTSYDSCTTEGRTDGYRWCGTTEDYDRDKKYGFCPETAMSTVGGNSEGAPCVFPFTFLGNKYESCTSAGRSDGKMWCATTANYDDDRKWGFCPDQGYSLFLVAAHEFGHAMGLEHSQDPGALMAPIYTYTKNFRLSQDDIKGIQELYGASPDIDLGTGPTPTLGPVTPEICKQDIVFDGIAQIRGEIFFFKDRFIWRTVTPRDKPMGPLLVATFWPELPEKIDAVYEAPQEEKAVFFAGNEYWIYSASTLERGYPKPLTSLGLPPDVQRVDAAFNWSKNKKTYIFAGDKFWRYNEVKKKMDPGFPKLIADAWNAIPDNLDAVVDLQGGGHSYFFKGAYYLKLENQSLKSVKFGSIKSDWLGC
T1 sequence (Q969F8 whole entry): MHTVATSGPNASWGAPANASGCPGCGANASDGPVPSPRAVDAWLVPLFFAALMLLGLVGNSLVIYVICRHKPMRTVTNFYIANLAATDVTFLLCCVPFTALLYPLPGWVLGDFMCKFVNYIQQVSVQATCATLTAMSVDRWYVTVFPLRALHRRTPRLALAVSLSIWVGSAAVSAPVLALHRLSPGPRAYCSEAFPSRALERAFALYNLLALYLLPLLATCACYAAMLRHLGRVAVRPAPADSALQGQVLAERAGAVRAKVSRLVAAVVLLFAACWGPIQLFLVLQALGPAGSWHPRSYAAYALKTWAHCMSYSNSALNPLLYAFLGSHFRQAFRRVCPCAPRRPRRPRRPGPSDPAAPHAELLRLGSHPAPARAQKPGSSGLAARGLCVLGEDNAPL

| Structure (SMILES) | half-life [3] [min] | Activity [4] [%] | Activity [5] [%] | also measured |
| --- | --- | --- | --- | --- |
| CC(C)C/C(=C\[C@@H](O)CNC(=O)[C@H](Cc1ccccc1)NC(=O)c1ccc(F)cc1)C(=O)N[C@@H](CCCNC(=N)N)C(=O)N[C@@H](Cc1c[nH]c2ccccc12)C(N)=O | 60 | 104 | 99.1 | – |
| CC(C)C[C@H](NC(=O)CNC(=O)[C@H](Cc1ccccc1)NC(=O)[C@H](CO)NC(=O)[C@H](CC(N)=O)NC(=O)[C@H](Cc1c[nH]c2ccccc12)NC(=O)[C@H](CC(N)=O)NC(=O)[C@@H](N)Cc1ccc(O)cc1)C(=O)N[C@@H](CCCNC(=N)N)C(=O)N[C@@H](Cc1ccccc1)C(N)=O [KISSPEPTIN-10] | – | – | – | Stability (Serum): Unstable; IC50 (KiSS-1 receptor [2]): 0.07 nM |
| CC(C)C[C@H](C[C@@H](O)CNC(=O)[C@H](Cc1ccccc1)NC(=O)c1ccc(F)cc1)C(=O)N[C@@H](CCCNC(=N)N)C(=O)N[C@@H](Cc1c[nH]c2ccccc12)C(N)=O | 54 | 109 | 96.2 | – |
| CC(C)C[C@H](/C=C/CNC(=O)[C@H](Cc1ccccc1)NC(=O)c1ccc(F)cc1)C(=O)N[C@@H](CCCNC(=N)N)C(=O)N[C@@H](Cc1c[nH]c2ccccc12)C(N)=O | – | 101 | 101 | – |
| CC(C)C[C@H](CCCNC(=O)[C@H](Cc1ccccc1)NC(=O)c1ccc(F)cc1)C(=O)N[C@@H](CCCNC(=N)N)C(=O)N[C@@H](Cc1c[nH]c2ccccc12)C(N)=O | 45 | 102 | 97.1 | – |
| CC(C)C[C@H](C[C@H](O)CNC(=O)[C@H](Cc1ccccc1)NC(=O)c1ccc(F)cc1)C(=O)N[C@@H](CCCNC(=N)N)C(=O)N[C@@H](Cc1c[nH]c2ccccc12)C(N)=O | – | 103 | 98.7 | – |
| CC(C)C[C@H](NC(=O)CNC(=O)[C@H](Cc1ccccc1)NC(=O)c1ccc(F)cc1)C(=O)N[C@@H](CCCNC(=N)N)C(=O)N[C@@H](Cc1c[nH]c2ccccc12)C(N)=O | – | – | – | Ratio IC50 (KiSS-1 receptor [6]): 7.3 |
| CC(C)C[C@@H](NC(=O)CNC(=O)[C@H](Cc1ccccc1)NC(=O)c1ccc(F)cc1)C(=O)N[C@@H](CCCNC(=N)N)C(=O)N[C@@H](Cc1c[nH]c2ccccc12)C(N)=O | – | – | – | Ratio IC50 (KiSS-1 receptor [6]): 240; IC50 (KiSS-1 receptor [2]): 240 nM |
| CC(C)C/C(=C\[C@H](O)CNC(=O)[C@H](Cc1ccccc1)NC(=O)c1ccc(F)cc1)C(=O)N[C@@H](CCCNC(=N)N)C(=O)N[C@@H](Cc1c[nH]c2ccccc12)C(N)=O | – | 103 | 96.9 | – |
| CC(C)C/C(=C\CCNC(=O)[C@H](Cc1ccccc1)NC(=O)c1ccc(F)cc1)C(=O)N[C@@H](CCCNC(=N)N)C(=O)N[C@@H](Cc1c[nH]c2ccccc12)C(N)=O | 52 | 98.9 | 94.5 | – |

Continued, in another order:

| half-life [3] [min] | Activity [4] [%] | Activity [5] [%] | Structure (SMILES) | also measured |
| --- | --- | --- | --- | --- |
| 6.6 | – | – | CC(C)C[C@H](NC(=O)CNC(=O)[C@H](Cc1ccccc1)NC(=O)c1ccc(F)cc1)C(=O)N[C@@H](CCCN=C(N)N)C(=O)N[C@@H](Cc1c[nH]c2ccccc12)C(N)=O | EC50 (KiSS-1 receptor [1]): 0.45 nM; IC50 (KiSS-1 receptor [2]): 0.71 nM |
| 470 | – | – | CC(C)C[C@@H](C[C@@H](O)CNC(=O)[C@H](Cc1ccccc1)NC(=O)c1ccc(F)cc1)C(=O)N[C@@H](CCCN=C(N)N)C(=O)N[C@@H](Cc1c[nH]c2ccccc12)C(N)=O | IC50 (KiSS-1 receptor [2]): 380 nM |
| 1100 | – | – | CC(C)C/C(=C\[C@H](O)CNC(=O)[C@H](Cc1ccccc1)NC(=O)c1ccc(F)cc1)C(=O)N[C@@H](CCCN=C(N)N)C(=O)N[C@@H](Cc1c[nH]c2ccccc12)C(N)=O | – |
| 38 | – | – | CC(C)C[C@H](/C=C/CNC(=O)[C@H](Cc1ccccc1)NC(=O)c1ccc(F)cc1)C(=O)N[C@@H](CCCN=C(N)N)C(=O)N[C@@H](Cc1c[nH]c2ccccc12)C(N)=O | EC50 (KiSS-1 receptor [1]): 0.3 nM |
| 120 | 100 | 99.3 | CC(C)C[C@@H](C[C@H](O)CNC(=O)[C@H](Cc1ccccc1)NC(=O)c1ccc(F)cc1)C(=O)N[C@@H](CCCNC(=N)N)C(=O)N[C@@H](Cc1c[nH]c2ccccc12)C(N)=O | – |
| 35 | – | – | CC(C)C[C@H](C[C@H](O)CNC(=O)[C@H](Cc1ccccc1)NC(=O)c1ccc(F)cc1)C(=O)N[C@@H](CCCN=C(N)N)C(=O)N[C@@H](Cc1c[nH]c2ccccc12)C(N)=O | IC50 (KiSS-1 receptor [2]): 0.24 nM |
| – | 108 | 96.5 | CC(C)C[C@@H](C[C@@H](O)CNC(=O)[C@H](Cc1ccccc1)NC(=O)c1ccc(F)cc1)C(=O)N[C@@H](CCCNC(=N)N)C(=O)N[C@@H](Cc1c[nH]c2ccccc12)C(N)=O | – |
